Key:
P23H rhodopsin [1] = molecular target: T1, P23H rhodopsin (Mus musculus, UniProt P15409, P23H); assay: Rhodopsin immunoblot of NIH3T3; format: cell-based; conditions: 10 μM MTX plus 100 nM BafA1, 24 h
How it was run: (§1)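 Cells were seeded at 5 × 10⁵/well in 6-well plates for 17 h, then given fresh medium with test compound and inhibitor. Protein was measured by A280. Rhodopsin blots loaded 100 μg (P23H line) or 20 μg (WT line), run on 10% and 16% SDS-PAGE and transferred to nitrocellulose. Membranes were blocked 1 h in 5% BSA/PBS-0.05% Tween 20, probed with primary overnight at 4 °C and secondary 1 h at RT, with chemiluminescent detection.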

Rho^P23H/+ mice [2] = assay: Retinal immunohistochemistry; format: in vivo, mouse
How it was run: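 Rho^P23H/+ mice received intravitreal test compound (25 or 100 pmol) in one eye and PBS in the fellow eye. Dosing was either a single injection at PND 15, with eyes enucleated at PND 33, or four weekly injections from PND 15, with enucleation at PND 46. Retinae were processed for rhodopsin immunohistochemistry and ONL nuclear counts. Age-matched Rho^+/+ mice served as normal controls.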

RHO transcripts = assay: qPCR of RHO transcripts in NIH3T3; format: cell-based, mouse; conditions: 10 μM, 24 h
How it was run: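 NIH3T3 cells stably expressing WT or P23H rhodopsin (GFP lines) were seeded in 24-well plates at 2.5×10⁵ cells/well and cultured overnight at 37 °C, 5% CO₂. They were then exposed to test compound in culture medium for 24 h. RNA was precipitated by centrifugation at 12,000×g for 10 min at 4 °C, washed with 75% ethanol, air-dried and dissolved in nuclease-free water before qPCR.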

P23H rhodopsin [3] = molecular target: T1, P23H rhodopsin; assay: Non-radioactive pulse-chase assay in NIH3T3; format: cell-based; conditions: 10 μM
How it was run: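 Non-radioactive pulse-chase. Cells (3 × 10⁵/well, 24-well) were grown overnight, starved in Met-free DMEM for 1 h, then pulsed with 50 μM L-AHA for 4 h (50 μM Met as negative control). Chase was 24 h in DMEM with 2 mM Met ± 10 μM test compound. Lysates (200 μg) were clicked with 5 μM BTN-sDIBO for 1 h at 37 °C, immunoprecipitated with 1D4, eluted at pH 2.8, dot-blotted and probed with HRP-streptavidin. Values normalized to DMSO on the same membrane; N=3, unpaired two-tailed t-test.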

[4] = tested on: chymotrypsin-like proteasome activity; assay: Proteasome activity assay; format: cell-based; conditions: NIH3T3(RHO^P23H/GFP) and NIH3T3(RHO^WT/GFP) cells, MTX 0.0195 to 10 μM, 24 h
How it was run: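 Cells were seeded at 2500/well in 384-well plates and after 3 h treated for 24 h with test compound at 0.0195–10 μM final. Controls were 0.1% DMSO (100%) and 5 μM MG-132 for 8 h (0%). Proteasome-Glo reagent with Suc-LLVY-Glo substrate was added, shaken 2 min and held 24 min at RT. Luminescence gave chymotrypsin-like activity, normalized to the controls.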

Rho^P23H/+ mice [5] = assay: Electroretinogram; format: in vivo, mouse
How it was run: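 Rho^P23H/+ mice (homozygous knock-in crossed with C57BL/6J). Test compound given by intravitreal injection to one eye, PBS to the other. Dosing was a single 25 or 100 pmol at PND 15 with ERG at PND 32, or four weekly injections (PND 15, 22, 29, 36) with ERG at PND 44. Scotopic ERG used eight flashes. Photopic ERG used six flashes (0.01–30 cd·s/m²) after 5 min adaptation to 10 cd/m², on that background. Age-matched Rho^+/+ controls. Two-way ANOVA.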

P23H rhodopsin [6] = molecular target: T1, P23H rhodopsin; assay: Rhodopsin dot blot of NIH3T3; format: cell-based; conditions: NIH3T3(RHO^P23H/GFP) cells, 10 μM, 24 h, vs DMSO control
How it was run: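 NIH3T3(RHO^P23H/GFP) cells were seeded at 2.5 × 10⁴/well in 96-well plates, attached 4 h, then given medium with 2× test compound to reach 10 μM final for 24 h. Cells were PBS-washed and lysed in RIPA with protease inhibitors plus 6 s sonication. Of each well's lysate, 90% was dotted on nitrocellulose, air-dried and probed with 0.1 μg/mL HRP-1D4. Densitometry was normalized to DMSO.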

WT rhodopsin = assay: Rhodopsin immunoblot of NIH3T3; format: cell-based, mouse; conditions: 10 μM MTX plus 100 nM BafA1, 24 h
How it was run: as §1

Rho^P23H/+ mice [7] = assay: Immunoblot of LC3 and SQSTM1/p62 in retinae after IVI; format: in vivo, mouse; conditions: 25 pmol IVI at PND 15, 48 h after treatment
How it was run: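 Rho^P23H/+ mice received a 25 pmol/eye intravitreal injection of test compound at PND 15, with PBS in the contralateral eye. Retinae were taken 48 h later, and 30 μg of lysate was immunoblotted for SQSTM1/p62 and LC3 with β-actin as loading control. Blotting used SDS-PAGE, nitrocellulose transfer, 1 h blocking in 5% BSA/PBS-0.05% Tween 20, primary antibody overnight at 4 °C, secondary 1 h at RT, and chemiluminescent detection.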

[8] = tested on: rhodopsin mutants (T4R, P23H, P53R, C110Y, D190N, P267L); format: cell-based, mouse; conditions: U2OS cells
How it was run: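 U2OS stable lines expressed WT or mutant mouse rhodopsin fused to Venus. Cells were transfected with pcDNA3.1 Zeo constructs, kept 48 h in DMEM/10% FBS, then selected with 400 μg/mL Zeocin. Stable cells were treated with test compound at 10 μM and immunostained for rhodopsin.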

[9] = Estimated vitreous concentration after intravitreal injection, rabbit; conditions: 1.76 μmol, vitreous cavity about 1.5 mL, ref [70]
[10] = molecular target: P23H rhodopsin fused with Renilla luciferase (Mus musculus, UniProt P15409, P23H); assay: Rluc reporter assay in Hek293; format: cell-based; conditions: HEK293, read-out: Rluc assay Hek293 (RHO^P23H-Rluc) Efficacy
P23H rhodopsin [11] = molecular target: T1, P23H rhodopsin; assay: Image-based; format: cell-based
[12] = single IVI 25 pmol at PND 15, IHC at PND 33
[13] = single IVI 100 pmol at PND 15, ERG at PND 32

CN(Cc1cnc2nc(N)nc(N)c2n1)c1ccc(C(=O)N[C@@H](CCC(=O)O)C(=O)O)cc1 [CL-009, methotrexate]
MTX induced P23H rhodopsin clearance under co-treatment with BafA1 (immunoblot) (P23H rhodopsin [1]): abolished
Retinal degeneration caused by MTX (Rho^P23H/+ mice [2]; 100 pmol IVI, Rho^P23H/+ mice): did not see obvious retinal degeneration
Nucleus number in the ONL vs PBS group, superior side (Rho^P23H/+ mice [2]; four IVIs of 25 pmol, IHC at PND 46): higher
ONL nucleus number, either side of the retina (Rho^P23H/+ mice [2]; [12]): No change
Total rhodopsin level and rhodopsin in the OS compared to PBS control, superior side (Rho^P23H/+ mice [2]; [12]): significant increase
Rho mRNA level (qPCR) (RHO transcripts; NIH3T3(RHO^P23H/GFP) cells, vs DMSO control): No Change
WT and P23H rhodopsin transcripts in comparison to DMSO control (RHO transcripts; both NIH3T3(RHO^P23H/GFP) and NIH3T3(RHO^WT/GFP) cells): did not affect
BTN-AHA labeled P23H rhodopsin at 24 h of chase in comparison to DMSO control (P23H rhodopsin [3]): significantly reduced
Chymotrypsin-like proteasome activity [4]: did not affect
Multi-flash scotopic and photopic b-waves compared to PBS control group (Rho^P23H/+ mice [5]; four weekly IVIs starting at PND 15 (25 pmol per treatment), ERG at PND 44): significantly increased
Photopic ERG responses vs PBS treated or non-treated eyes (Rho^P23H/+ mice [5]; single IVI 25 pmol at PND 15, ERG at PND 32): higher
Multi-flash scotopic ERG a- and b-waves vs PBS or non-treated eyes (Rho^P23H/+ mice [5]; [13]): no effect
Photopic ERG responses vs PBS treated or non-treated eyes (Rho^P23H/+ mice [5]; [13]): did not show any effects
Ratio of scotopic and photopic b- to a-wave amplitudes (Rho^P23H/+ mice [5]; single IVI at PND 15, ERG at PND 32): not affected
Rho protein level (Dot blot) (P23H rhodopsin [6]): Down
WT rhodopsin level under BafA1 and MTX co-treatment (immunoblot) (WT rhodopsin): accumulation
LC3-II level in retinae compared to PBS control (Rho^P23H/+ mice [7]): increase
SQSTM1/p62 level in retinae compared to PBS control (Rho^P23H/+ mice [7]): decrease
Rhodopsin immunofluorescence in cells expressing the P23H, C110Y, D190N and P267L mutants [8]: dose-dependent reductions
Final concentration in vitreous [9]: about 1 mM
Emax [10]: 53%
Mean intensity of P23H rhodopsin immunostaining per cell (P23H rhodopsin [11]; MTX alone): reduced in an MTX dose-dependent manner
Emax (P23H rhodopsin [11]; NIH3T3, 24 h, read-out: Image-based assay NIH3T3 (RHO^P23H/GFP) Efficacy): 36%

Source: paper PMC7688577 (FASEB journal : official publication of the Federation of …, 2020)
